Screening results deposited in PubChem BioAssay by several laboratories.
Hits are enriched below; roughly 1.5% of the tested compounds scored in any of these assays.
CaV13 ICDI inh = Disruptors of the CACNA1D IQ motif to Ca2+-dependent inactivation inhibitor domain association, primary screening, Förster resonance energy transfer in intact living …; HEK cells, CFP/YFP FRET ICDI-IQ, plate reader, 10 min; percent FRET-ratio fall versus neutral wells; inhibition, % at 12.3 µM; hit rate 0.098% among 340,000; AID 743397;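 active means mean replicate inhibition of at least 30% and at least 1% of replicates passing that level; inconclusive means only one of the two criteria is met; inactive means neither criterion is met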;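 further: 0% = median of the neutral control wells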
RanGTP-Impb inh = inhibitors of RanGTP-importin-beta interaction, primary screen, biochemical, FRET, CFP-Ran, YFP-importin-beta, homogeneous | cell-free CFP-Ran/YFP-importin-beta FRET ratio | AID 2216, 2009 | inhibition, % (concentration not given with the values) | Ran GTPase (GTP-bound) - importin-beta complex | hit rate 1.1% among 300,000;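 active means more than half of the replicate wells show a fall in the fluorescence ratio signal beyond about 16%, limit read from the data, passing the limit was not always enough; inconclusive means exactly half of the replicate wells pass the set limit; inactive means fewer than half of replicates pass the limit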;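 further: 0% = DMSO wells and 100% = Ran loaded with GDP instead of GTP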
Hck-Nef inh = inhibitors of Nef-activated human Hck kinase, primary screen, biochemical, Z-Lyte FRET, 384-well, Hck-YEEI | Tyrosine-protein kinase HCK (Homo sapiens), P08631 | Recombinant Hck-YEEI plus Nef, Z-Lyte FRET kinase assay | inhibition, % at 20 µM | hit rate 0.68% among 220,000 | AID 463187, 2010;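 active means Hck-Nef kinase inhibition above about 50%, limit read from the data; inactive means inhibition below that limit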;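 further: 0% = DMSO with Hck plus Nef and 100% = Hck alone without Nef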
Target sequence (P08631 whole entry, looked up): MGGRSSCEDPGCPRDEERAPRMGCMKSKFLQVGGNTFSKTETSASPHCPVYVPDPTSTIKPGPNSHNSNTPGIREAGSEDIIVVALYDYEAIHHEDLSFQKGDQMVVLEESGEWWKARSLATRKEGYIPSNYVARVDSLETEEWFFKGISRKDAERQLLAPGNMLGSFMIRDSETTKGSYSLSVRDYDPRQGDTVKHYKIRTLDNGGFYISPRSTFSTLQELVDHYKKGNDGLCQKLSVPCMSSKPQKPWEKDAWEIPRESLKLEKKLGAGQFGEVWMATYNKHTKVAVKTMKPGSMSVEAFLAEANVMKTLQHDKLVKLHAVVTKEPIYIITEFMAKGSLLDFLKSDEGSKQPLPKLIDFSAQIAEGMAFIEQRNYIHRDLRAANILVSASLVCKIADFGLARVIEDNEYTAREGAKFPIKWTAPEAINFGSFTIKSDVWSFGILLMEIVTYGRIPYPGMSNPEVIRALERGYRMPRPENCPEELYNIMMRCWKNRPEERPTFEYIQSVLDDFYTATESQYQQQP
Runt-SMMHC FRET = inhibitors of RUNX1 Runt–CBFb-SMMHC binding, primary screen, biochemical, FRET, Cerulean-Runt, Venus-CBFb-SMMHC, uHTS; Cerulean-Runt/Venus-CBFb-SMMHC FRET ratio 530/480, 1 h; inhibition, % at 20 µM; hit rate 0.74% among 220,000;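 active means mean inhibition across duplicate retests at 20 µM reaching about 50%, limit read from the data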;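 further: 0% = DMSO wells and 100% = wells with excess untagged CBFb-SMMHC; inhibitors lower the FRET ratio by blocking Runt binding to CBFb-SMMHC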
Runt-CBFb FRET = inhibitors of RUNX1 Runt–CBFb binding, primary screen, biochemical, FRET, Cerulean-Runt, Venus-CBFb, uHTS. Runt-related transcription factor 1 (Homo sapiens) + Core-binding factor subunit beta …. hit rate 0.46% among 220,000. Cerulean-Runt/Venus-CBFb FRET ratio 530/480, 1 h. inhibition, % at 20 µM. AID 1496, 2009;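 active means inhibition over about 50% at 20 µM in the single-dose screen, limit read from the data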;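 further: 0% = DMSO wells and 100% = excess unlabeled CBFb competitor control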
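Assay system: Cerulean-tagged RUNX1 Runt domain (FRET donor) fusion protein / Amount: 100 nM each of Venus-CBFb and Cerulean-Runt domain / Medium: Tris buffer pH 7.5 with salts and BSA / Also added: Venus-CBFb 100 nM / Schedule: 1 h complex formation plus 1 h compound treatment, room temperature / Signal: FRET fluorescence / Read-out: loss of energy transfer signal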
The depositor's hits bear a star.

CC1CCc2[nH]c3ccc(C(=O)O)cc3c2C1 (centres undefined) was read as CaV13 ICDI inh -4 and RanGTP-Impb inh inconclusive.
CCOC(=O)c1c(NC(=O)CSc2nnc3c(n2)[nH]c2ccc(F)cc23)sc(C(C)=O)c1C was read as CaV13 ICDI inh -3, Hck-Nef inh -4, Runt-SMMHC FRET -7 and Runt-CBFb FRET -5.
For CCOC(=O)c1c(NC(=O)CN2CCCCC2)sc2c1CCN(C(=O)OCC)C2 the results were CaV13 ICDI inh -8, RanGTP-Impb inh 6, Hck-Nef inh 6, Runt-SMMHC FRET -9 and Runt-CBFb FRET -12.
Screening N=c1c(C(=O)NC2CCCCC2)cc2c(=O)n3ccccc3nc2n1CCc1ccccc1 returned CaV13 ICDI inh 12 and RanGTP-Impb inh 161*.
For CN(C)CCNc1c2c(c(C#N)c3nc4ccccc4n13)CCCC2 the results were CaV13 ICDI inh -8, RanGTP-Impb inh -3, Hck-Nef inh 25, Runt-SMMHC FRET 62* and Runt-CBFb FRET 21.
Cc1[nH]c2ccccc2c1/C=C/c1nc2ccccc2c(=O)[nH]1 was read as CaV13 ICDI inh -2, RanGTP-Impb inh 34*, Hck-Nef inh 23, Runt-SMMHC FRET 39 and Runt-CBFb FRET 18.
Screening O=S(=O)(NCCc1ccc(F)cc1)c1ccc(F)cc1Br returned CaV13 ICDI inh -7.
CCOC(=O)c1c(-c2ccc(C)s2)csc1N was read as CaV13 ICDI inh 3, RanGTP-Impb inh 24*, Hck-Nef inh 2, Runt-SMMHC FRET -2 and Runt-CBFb FRET 10.
Cc1cccn2c(=O)c3cc(S(=O)(=O)c4ccc(F)cc4)c(=N)n(Cc4ccco4)c3nc12 was read as CaV13 ICDI inh 28, RanGTP-Impb inh 84*, Hck-Nef inh 18, Runt-SMMHC FRET 81* and Runt-CBFb FRET 10.
CC1CCCCC1NC(=O)CCN1C(=O)C2C3C=CC(C3)C2C1=O (centres undefined) was read as CaV13 ICDI inh -3 and RanGTP-Impb inh -2.
Screening CCOC(=O)c1cc2c(=O)n3cccc(C)c3nc2n(Cc2ccccc2Cl)c1=N returned Runt-SMMHC FRET 65* and Runt-CBFb FRET 126*.
For O=c1oc2ccccc2cc1-c1nc2c(s1)CCCC2 the results were CaV13 ICDI inh 19, RanGTP-Impb inh 83*, Hck-Nef inh 33, Runt-SMMHC FRET 42 and Runt-CBFb FRET 52*.
For O=C(CNC(=O)COc1ccccc1)NCc1cccnc1 the results were CaV13 ICDI inh -7 and RanGTP-Impb inh 0.
`CCOC(=O)N1CCC(Nc2nc3ccccc3nc2NS(=O)(=O)c2ccc(Cl)cc2)CC1` gave CaV13 ICDI inh -5, RanGTP-Impb inh 19*, Hck-Nef inh 1, Runt-SMMHC FRET 34 and Runt-CBFb FRET 11.
`CC(=O)N1CCc2c(sc(NC(=O)C3CC3)c2-c2nc3ccccc3s2)C1` gave CaV13 ICDI inh -9, RanGTP-Impb inh 24*, Hck-Nef inh 3, Runt-SMMHC FRET -16 and Runt-CBFb FRET 6.
`CCOC(=O)c1c(NC(=S)N2CCN(C)CC2)sc2c1CCN(C(=O)OCC)C2` gave CaV13 ICDI inh -2, RanGTP-Impb inh 2, Hck-Nef inh 10, Runt-SMMHC FRET 2 and Runt-CBFb FRET 7.
`Cc1noc(C)c1-c1ccc(C(=O)NCCc2ccccc2)c2occc12` gave CaV13 ICDI inh 40*.
Screening O=C1CCc2cc(NS(=O)(=O)c3ccccc3)cc3c2N1CC3 returned CaV13 ICDI inh -7 and RanGTP-Impb inh 1.
Screening Cc1nc(CCNC(=O)Cc2ccc(F)cc2)cs1 returned CaV13 ICDI inh 5, RanGTP-Impb inh -2, Hck-Nef inh 1, Runt-SMMHC FRET 3 and Runt-CBFb FRET 0.
